# High-throughput results: PubChem BioAssay, several laboratories
# Many of the other results were omitted from the sample, so hits are more common in it than they were.
# UPR CHOP act = apoptotic UPR (CHOP) activation | CHO-CHOP luciferase reporter, luminescence; percent of tunicamycin response over DMSO baseline | 330,000 compounds, 0.34% hits | activation, % at 10 µM | AID 449763;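 active = at 10 µM dose, activation of 40% or more, normalized to positive control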;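 also: 100% = tunicamycin at 10 µg/mL and 0% = DMSO alone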
#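 Test system: CHO-CHOP cells, stable luciferase reporter of PERK-eIF2a-CHOP signalling | Quantity: 500 CHO-CHOP cells per well | Buffer or medium: F12 plus 10% serum | Compound dosing: 10 µM single point, 0.5% DMSO | Schedule: 6 h compound treatment, 37 °C | Signal: Luciferase luminescence | Control set: Tunicamycin high control, DMSO low control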
# XBP1 UPR activ = activators of adaptive arm of unfolded protein response (XBP1); CHO-XBP1 luciferase reporter, IRE1-XBP1 UPR activation, luminescence; percent of tunicamycin response, DMSO as zero; activation, % at 20 µM; 330,000 compounds, 0.33% hits;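 active = versus positive control, 20 µM dose yields 30% or more activation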;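 also: 100% = tunicamycin at 10 µg/mL and 0% = DMSO only wells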
#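 Signal: luciferase luminescence; Assay system: CHO-XBP1 luciferase reporter cells; Amount: one thousand reporter cells per well; Dosing: 20 µM single concentration, DMSO 1%; Benchmarks: high control tunicamycin 10 µg/mL final, low control DMSO vehicle only; Schedule: 6 h compound exposure at 37 °C, 5% CO2; Evaluation: percent activation relative to tunicamycin reference.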
# CHOP inhibitor = blocks CHOP induction under ER stress; CHO-K1 CHOP-promoter luciferase, tunicamycin-induced, 15-18 h; inhibition, % at 10 µM; 220,000 compounds, 3.8% hits; AID 2732;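 active = compounds that reduced the stress-induced luciferase reporter signal by more than about 70% of percent inhibition, limit read from the data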;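 also: 0% = tunicamycin plus vehicle and 100% = wells without tunicamycin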
# Jurkat NFkB inh = lowers PMA/ionomycin-induced NF-kB signal in Jurkat cells; 330,000 compounds, 0.53% hits; PMA/ionomycin-induced NF-kB luciferase reporter, luminescence; inhibition, % at 4 µM; AID 435003; in the data active = inhibition above about 50%
# 697 NFkB inh = inhibitors of the PMA/ionomycin-induced NF-kB reporter in 697 B cells | 697 B-cell NF-kB luciferase reporter, 16 h | inhibition, % at 4 µM | 330,000 compounds, 0.33% hits | AID 435022; in the data active = inhibition above about 35%
# Jurkat NFkB conf = lowers PMA/ionomycin-induced NF-kB signal in Jurkat cells; shares compounds with Jurkat NFkB inh; Jurkat NF-kB luciferase, 16 h; inhibition, % at 4 µM; 2,700 compounds, 27% hits; AID 435020;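 active = inhibition reaching about 45% at 4 µM in either replicate, limit read from the data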;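 also: plate controls were PMA/ionomycin stimulated DMSO wells for no effect and unstimulated DMSO wells for full effect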
# An asterisk follows results filed as active; nt = no result shown.
SMILES,UPR CHOP act,XBP1 UPR activ,CHOP inhibitor,Jurkat NFkB inh,697 NFkB inh,Jurkat NFkB conf
N#C/C(=N\Nc1ccc(Cl)cc1)C(=N)N1CCCCCC1,2.3,-2.4,14.8,-214.9,-208.7,-92.4
CN(c1ccc([N+](=O)[O-])cc1C(=O)Nc1ccccc1)C1CCCCC1,0.9,-0.4,14.2,-4.5,-9.4,nt
CCCCNc1cc(C)nc(NCc2ccccc2)n1,3.0,-1.7,nt,70.0*,-37.2,20.9
O=C(O)c1ccc(N=NNc2cccc([N+](=O)[O-])c2)cc1,2.8,0.3,5.7,-24.8,-142.3,nt
CCSc1nccc(-c2nn(-c3ccc(C)cc3)ccc2=O)n1,0.2,0.4,-2.9,50.8*,-48.2,27.4
COCC(=O)Nc1cc(Cl)c(OC)cc1OC,0.0,0.4,29.0,10.5,16.3,nt
CC1CCC(NC(=O)c2cc3c(s2)CCCC3)CC1 (centres undefined),5.3,-0.8,nt,-82.6,-86.7,nt
Cc1csc(NC(=O)c2oc3ccccc3c2C)n1,3.1,-1.2,nt,-194.7,-192.8,-90.8
COc1ccc(C2=NN(C(C#N)c3ccc(OC)c(OC)c3)C(c3ccccc3)C2)cc1 (centres undefined),4.5,5.0,25.3,-155.3,-223.6,-107.8
O=C(Nc1ccccc1)c1sc2cc(C(F)(F)F)cnc2c1-c1cccs1,-3.9,-2.7,42.6,-11.5,7.4,nt
COc1ccc(C(=O)NNC(=S)Nc2ccccc2)cc1,5.5,2.7,-8.5,-172.5,-151.6,-116.2
Oc1ccccc1C1NN=C(c2ccccc2)S1 (centres undefined),1.5,-3.4,nt,-174.8,-214.1,-121.2
COC(=O)c1sccc1NC(=O)C1CC(C)=C(C)CC1C(=O)O (centres undefined),-0.9,-1.7,-4.2,-3.6,10.1,nt
Cc1cnc(C(=O)Nc2ccc(N3CCN(C(=O)OC(C)(C)C)CC3)cc2)cn1,-3.0,-0.9,14.3,63.9*,-70.0,32.8
O=C(Nc1cc(Oc2ccc(Cl)cc2)cc([N+](=O)[O-])c1)c1ccco1,-0.3,1.4,50.1,1.4,-17.6,nt
Cc1cccc(Nc2ncnc3ccc(Br)cc23)c1,-0.4,-1.4,50.1,-0.1,-7.3,nt
O=C(CCN1C(=O)C2C3C=CC(C3)C2C1=O)Nc1ccccn1 (centres undefined),-1.0,-3.0,8.1,-3.1,8.9,nt
O=C(Nc1nc(-c2ccc3ccccc3c2)cs1)C1CCN(S(=O)(=O)c2cccs2)CC1,1.1,-3.0,40.4,33.1,-50.0,nt
O=C(COc1ccc2c3c(c(=O)oc2c1)CCCC3)N1C[C@H]2C[C@@H](C1)c1cccc(=O)n1C2,2.1,0.2,nt,-3.8,28.7,nt
COc1ccc2oc(C(=O)Nc3nc4ccccc4[nH]3)c(C)c2c1,2.2,-1.4,17.6,-178.7,-185.0,-98.5
COc1ccccc1NC(=O)Cn1nnc(C(=O)NCc2cccs2)c1N,-1.0,-0.1,nt,52.8*,-12.9,62.6*
COc1nc(-c2ccc(C)cc2)ccc1-c1noc(-c2ccco2)n1,5.2,1.0,nt,-19.2,-18.0,nt
Nc1ccc2nc(-c3ccccc3)c(-c3ccccc3)nc2c1,2.3,-1.0,nt,14.4,-18.9,nt
COc1ccc(C)cc1NC(=O)CSc1ccc(-c2ccccn2)nn1,1.5,-6.3,nt,53.0*,-5.2,20.1
CCC(=O)Nc1cc(-c2cc3ccccc3oc2=O)ccc1OC,-0.3,-0.6,3.0,-115.0,-75.1,nt
CC(C)N1CCc2c(sc(NC(=O)c3ccc([N+](=O)[O-])o3)c2C(N)=O)C1,5.7,-5.6,nt,38.5,-8.5,nt
COC(=O)c1[nH]c2c(c1C)C(=O)CC(c1ccc(C)cc1)C2 (centres undefined),0.7,-3.1,33.0,20.4,2.0,nt
Cc1sc2nc3c4ccccc4c(NCc4ccco4)nn3c(=O)c2c1C,-1.3,-11.9,-33.2,42.7,17.7,nt
NC(=O)c1c(NC(=O)c2ccccc2F)sc2c1CCCC2,3.6,1.1,nt,-173.7,-194.3,-107.6
O=C(Nc1nc2ccccc2[nH]1)c1ccc(F)cc1,-3.4,-3.0,9.6,-154.3,-168.7,-48.2
